The source made the active and inactive calls. The calls are words filed in the database; no cut-off is given here.

The target in series [1] is Protective antigen (Bacillus anthracis) (UniProt P13423). The series is described as follows: Inhibition of Bacillus anthracis Protective antigen assessed as reduction in PA63 level in CHO C4 cells at 100 uM after 1 hr by Western blot analysis relative to untreated-control. The series is classed as cell-based.
For series [2] the target is unchanged. Kind of series: Inhibition of Bacillus anthracis Protective antigen-mediated cytotoxicity in RAW264.7 cells by MTT assay in presence of fetal bovine serum. The series is classed as cell-based.
For series [3] the target is unchanged. Kind of series: Inhibition of Bacillus anthracis Protective antigen assessed as reduction in PA83 level in CHO C4 cells at 100 uM after 1 hr by Western blot analysis relative to untreated-control in presence of lethal factor. The class given is cell-based.
For another series, the species on record is Homo sapiens. The series is described as follows: Inhibition of human furin-mediated TGFalpha-PE38 cleavage at 1 to 100 uM after 1 hr by Western blot analysis. An outline of the steps: (§1)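 Substrate at 100 nM (purified PA for PA83 cleavage; TGFα-PE38 with a furin-cleavable RKKR linker) was mixed with 1, 10 or 100 μM inhibitor, or 1% DMSO. Buffer: 50 mM Hepes pH 7.5, 2 mM CaCl2, 0.5 mM EDTA, 0.2% octyl glucoside. Soluble human furin was added at 1 nM final for 1 h at 37°C. The reaction was boiled in SDS dye, run on a 4–20% gel and blotted with anti-PA or anti-Pseudomonas exotoxin serum.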

Series [4] addresses Protective antigen (Bacillus anthracis) (UniProt P13423). Kind of series: Inhibition of Bacillus anthracis Protective antigen-mediated cytotoxicity in human HT1080 cells by MTT assay in presence of fetal bovine serum. The class given is cell-based. Particulars: HT-1080.
Series [5] has the same target. The series is described as follows: Inhibition of human furin-mediated Bacillus anthracis PA83 cleavage at 1 to 100 uM after 1 hr by Western blot analysis. The method, boiled down:
as §1

The subject of series [6] is HT-1080. The series is described as follows: Cytotoxicity against human HT1080 cells compound incubated at 10 to 100 uM for extended period by MTT assay. The class given is cell-based. The conditions noted are these: ht-1080, 100 µM. An outline of the steps:
(§2)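 Compound toxicity was measured in serum-free DMEM with 10 mM Hepes pH 7.3 and gentamicin at 37°C, by MTT read-out. There were two exposure schemes: a 5-h exposure, or a 54-h incubation in which the inhibitor was removed from the medium after 5 h. MTT cannot distinguish growth inhibition from toxicity.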

In series [7] the target is Protective antigen (Bacillus anthracis) (UniProt P13423). The series is described as follows: Inhibition of Bacillus anthracis Protective antigen-mediated cytotoxicity in RAW264.7 cells at 10 uM compound co-treated for 5 hrs with antigen by MTT assay in presence of lethal factor. The series is classed as cell-based.
Series [8] shares this target. The series is described as follows: Inhibition of Bacillus anthracis Protective antigen-mediated cytotoxicity in RAW264.7 cells at 3 uM compound co-treated for 5 hrs with antigen measured after 48 hrs by MTT assay in presence of FP59. The series is classed as cell-based.
The target is the same in series [9]. The series is described as follows: Inhibition of Bacillus anthracis Protective antigen assessed as reduction in PA83 level in CHO C4 cells at 100 uM after 1 hr by Western blot analysis relative to untreated-control. The class given is cell-based.
Series [10] concerns RAW264.7. The series is described as follows: Cytotoxicity against mouse RAW264.7 cells compound incubated at 10 to 100 uM for extended period by MTT assay. The series is classed as cell-based. The conditions noted are these: raw264.7, 100 µM. The method, boiled down: as §2
The target in series [11] is Protective antigen (Bacillus anthracis) (UniProt P13423). The series is described as follows: Inhibition of Bacillus anthracis Protective antigen-mediated cytotoxicity in RAW264.7 cells compound co-treated for 5 hrs with antigen by MTT assay in presence of lethal factor. The series is classed as cell-based.
The subject of series [12] is HT-1080. The series is described as follows: Cytotoxicity against human HT1080 cells at 10 to 100 uM by MTT assay. The series is classed as cell-based. The conditions noted are these: ht-1080, 100 µM. An outline of the steps: as §2
Series [13] relates to RAW264.7. The series is described as follows: Cytotoxicity against mouse RAW264.7 cells at 10 to 100 uM by MTT assay. Particulars: raw264.7, 100 µM. The series is classed as cell-based. An outline of the steps: as §2
For series [14], the target named is Protective antigen (Bacillus anthracis) (UniProt P13423). Kind of series: Inhibition of Bacillus anthracis Protective antigen-mediated cytotoxicity in RAW264.7 cells at 100 uM compound co-treated for 5 hrs with antigen measured after 48 hrs by MTT assay in presence of FP59. The series is classed as cell-based.
Series [15] has the same target. Kind of series: Inhibition of matrix metalloprotease activated Bacillus anthracis Protective antigen-mediated cytotoxicity in HT1080 cells at 100 uM compound co-treated for 5 hrs with antigen measured after 48 hrs by MTT assay in presence of FP59. The series is classed as cell-based. The conditions noted are these: HT-1080.
Series [16] shares this target. Kind of series: Inhibition of Bacillus anthracis Protective antigen-mediated cytotoxicity in RAW264.7 cells at 100 uM compound co-treated for 5 hrs with antigen by MTT assay in presence of lethal factor. The class given is cell-based.
Series [17] has the same target. Kind of series: Inhibition of Bacillus anthracis Protective antigen-mediated cytotoxicity in HT1080 cells at 100 uM compound co-treated for 5 hrs with antigen measured after 48 hrs by MTT assay in presence of FP59. The series is classed as cell-based. The conditions noted are these: HT-1080.

Protective antigen (Bacillus anthracis), sequence (P13423 whole entry): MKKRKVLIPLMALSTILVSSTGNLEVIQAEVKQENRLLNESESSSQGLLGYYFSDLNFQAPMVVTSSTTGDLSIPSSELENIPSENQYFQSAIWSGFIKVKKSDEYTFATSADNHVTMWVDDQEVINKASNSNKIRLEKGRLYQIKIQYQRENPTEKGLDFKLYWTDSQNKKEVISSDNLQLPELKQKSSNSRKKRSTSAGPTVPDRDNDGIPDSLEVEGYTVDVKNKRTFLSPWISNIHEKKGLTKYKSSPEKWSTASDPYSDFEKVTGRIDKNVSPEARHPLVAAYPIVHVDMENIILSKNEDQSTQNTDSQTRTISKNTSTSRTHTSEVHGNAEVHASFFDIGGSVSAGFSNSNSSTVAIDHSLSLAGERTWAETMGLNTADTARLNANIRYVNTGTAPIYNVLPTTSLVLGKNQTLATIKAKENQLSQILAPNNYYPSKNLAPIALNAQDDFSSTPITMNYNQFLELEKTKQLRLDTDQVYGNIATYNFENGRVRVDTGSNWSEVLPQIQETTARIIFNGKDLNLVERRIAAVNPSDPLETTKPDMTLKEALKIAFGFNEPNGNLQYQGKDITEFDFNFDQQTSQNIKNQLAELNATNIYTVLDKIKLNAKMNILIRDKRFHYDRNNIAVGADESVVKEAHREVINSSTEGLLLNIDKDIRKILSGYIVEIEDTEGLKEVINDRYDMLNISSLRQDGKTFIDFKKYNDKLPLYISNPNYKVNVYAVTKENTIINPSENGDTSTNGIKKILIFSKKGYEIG

In the case of `Oc1ccccc1/C=N/c1ccc(Cc2ccc(/N=C/c3ccccc3O)c(O)c2)cc1O`, the inhibition entry in series [1], in series [5], in series [7] and in series [8] was “Active” each time. Further, the inhibition entry (in series [2]; in series [3]; in the series filed under Homo sapiens; in series [4]; in [9]) was “inactive” throughout. In addition, the Activity result in the series with HT-1080 [6] and with RAW264.7 [10] was “Toxic” each time.

Consider `NC(=O)c1ccccc1NC(=O)c1cccc(C(=O)Nc2ccccc2C(N)=O)c1`, for which the inhibition entry in [11] is “Active”.

Take `NC(=O)c1ccccc1NC(=O)c1ccc(C(=O)Nc2ccccc2C(N)=O)cc1`: the inhibition entry in series [1], in [7] and in series [8] was “Active” each time. Moreover, the inhibition result (in series [2]; in series [3]; in the series listed under Homo sapiens; in series [4]; in series [5]; in series [9]) was “inactive” each time. The Activity result in the series on HT-1080 [12] and with RAW264.7 [13] was “Non-toxic” each time.

On to `O=c1c(O)c(-c2ccc(O)c(O)c2)oc2cc(O)cc(O)c12`, for which the inhibition result in series [14], in [15], in series [16] and in series [17] was “Active” in each case. Besides, the inhibition entry (in [1]; in [2]; in series [3]; in the series listed under Homo sapiens; in series [4]; in [5]) was “inactive” in each case. Moreover, the inhibition entry in [9] was “inactive”.
